Measured values taken from ChEMBL document CHEMBL4251575, “Design, synthesis, and biological evaluation of 1,3-diarylisoquinolines as novel topoisomerase I catalytic inhibitors” (Eur J Med Chem, 2018).
Calls of active or inactive are those of the source. No cut-off for these calls is given here.

Legend:
[1] = biological target: T1, DNA topoisomerase 1 (Homo sapiens) (UniProt P11387); assay: Inhibition of human recombinant DNA topoisomerase 1-mediated DNA relaxation at 100 uM incubated for 30 mins using pBR322 DNA substrate by ethidium bromide dye-based agarose gel electrophoresis
T1 sequence (whole entry): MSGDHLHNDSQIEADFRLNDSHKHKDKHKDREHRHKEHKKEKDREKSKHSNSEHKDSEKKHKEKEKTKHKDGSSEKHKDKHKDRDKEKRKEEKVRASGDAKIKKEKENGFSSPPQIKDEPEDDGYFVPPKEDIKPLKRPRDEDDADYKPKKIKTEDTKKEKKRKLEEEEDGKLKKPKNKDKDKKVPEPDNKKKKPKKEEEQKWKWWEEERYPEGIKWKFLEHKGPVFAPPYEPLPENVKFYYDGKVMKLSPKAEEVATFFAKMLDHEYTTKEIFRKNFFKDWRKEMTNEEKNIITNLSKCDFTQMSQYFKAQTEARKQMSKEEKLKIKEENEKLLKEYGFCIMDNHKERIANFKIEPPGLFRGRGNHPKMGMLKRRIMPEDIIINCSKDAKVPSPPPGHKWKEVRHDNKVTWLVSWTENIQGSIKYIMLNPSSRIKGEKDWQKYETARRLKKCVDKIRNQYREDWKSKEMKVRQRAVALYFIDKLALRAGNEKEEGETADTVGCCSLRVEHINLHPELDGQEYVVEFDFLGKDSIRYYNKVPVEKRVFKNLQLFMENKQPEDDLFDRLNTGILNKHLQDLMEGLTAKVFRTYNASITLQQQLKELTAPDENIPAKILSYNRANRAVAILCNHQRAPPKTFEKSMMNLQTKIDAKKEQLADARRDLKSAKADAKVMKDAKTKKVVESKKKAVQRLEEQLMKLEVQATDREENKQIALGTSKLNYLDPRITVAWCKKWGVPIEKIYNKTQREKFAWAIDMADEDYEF
Method in brief: (§1)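 pBR322 (100 ng) with recombinant human topo I (0.4 units) in 10 mM Tris-HCl pH 7.9, 150 mM NaCl, 0.1% BSA, 1 mM spermidine, 5% glycerol, 30 min at 37 °C. Stopped with sarcosyl/glycerol/dye and run on 1% agarose/TAE at 15 V for 7 h. EtBr-stained; supercoiled DNA quantified as % inhibition. Relative values are the ratio to the camptothecin control.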

[2] = biological target: T1, DNA topoisomerase 1 (Homo sapiens); assay: Inhibition of human recombinant DNA topoisomerase 1-mediated DNA relaxation at 100 uM incubated for 30 mins using pBR322 DNA substrate by ethidium bromide dye-based agarose gel electrophoresis relative to control camptothecin; method in brief: as §1
[3] = biological target: T1, DNA topoisomerase 1 (Homo sapiens); assay: Inhibition of human recombinant DNA topoisomerase 1-mediated DNA relaxation at 20 uM incubated for 30 mins using pBR322 DNA substrate by ethidium bromide dye-based agarose gel electrophoresis relative to control camptothecin; method in brief: as §1
Sus scrofa [4] = species: Sus scrofa; assay: Induction of porcine brain tubulin polymerization at 10 uM after 61 mins by spectroscopic analysis
Method in brief: (§2)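 Porcine brain tubulin at 1.5 mg/mL final in cold PEM buffer (80 mM Na-PIPES pH 6.9, 1 mM MgCl₂, 30% glycerol, 1 mM EGTA) with 1 mM GTP. Compounds were dissolved in DMSO and diluted in PEM. They were pre-warmed 2 min at 37 °C before tubulin was added. DMSO vehicle and paclitaxel controls. A340 was read each minute for 61 min at 37 °C.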

T47D = assay: Cytotoxicity against human T47D cells after 72 hrs by cell counting kit-8 analysis; type: functional, cell-based
Method in brief: (§3)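 Cells seeded at 2×10^5 or 1×10^5 per well, grown overnight in medium with 10% FBS at 37 °C, 5% CO₂, then FBS-starved 4 h. Graded compound concentrations given for 72 h. CCK-8 then added for 4 h and absorbance read at 450 nm. IC50 from a four-parameter logistic fit; mean ± S.D. of three experiments, each in triplicate.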

HCT-15 = assay: Cytotoxicity against human HCT15 cells after 72 hrs by cell counting kit-8 analysis; type: functional, cell-based; conditions: HCT-15, 72 h; method in brief: as §3
[5] = biological target: DNA topoisomerase 2-alpha (Homo sapiens) (UniProt P11388); assay: Inhibition of human DNA topoisomerase 2 alpha-mediated DNA relaxation at 100 uM incubated for 30 mins using pBR322 DNA substrate by ethidium bromide dye-based agarose gel electrophoresis
Method in brief: (§4)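 Stopped with EDTA and run on 1% agarose/TAE at 25 V for 4 h. EtBr-stained; supercoiled DNA quantified as % inhibition. Relative values are the ratio to the etoposide control.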

MCF-10A = assay: Cytotoxicity against human MCF10A cells after 72 hrs by cell counting kit-8 analysis; type: cell-based; method in brief: as §3
[6] = biological target: DNA topoisomerase 2-alpha (Homo sapiens) (UniProt P11388); assay: Inhibition of human DNA topoisomerase 2 alpha-mediated DNA relaxation at 100 uM incubated for 30 mins using pBR322 DNA substrate by ethidium bromide dye-based agarose gel electrophoresis relative to control etoposide; method in brief: as §4
[7] = biological target: T1, DNA topoisomerase 1 (Homo sapiens); assay: Inhibition of human recombinant DNA topoisomerase 1-mediated DNA relaxation at 20 uM incubated for 30 mins using pBR322 DNA substrate by ethidium bromide dye-based agarose gel electrophoresis; method in brief: as §1
Sus scrofa [8] = species: Sus scrofa; assay: Inhibition of porcine brain tubulin polymerization at 10 uM after 61 mins by spectroscopic analysis; method in brief: as §2
[9] = biological target: T1, DNA topoisomerase 1 (Homo sapiens); assay: Poison activity at topoisomerase 1 (unknown origin) assessed as […] in enzyme mediated DNA cleavage complex formation by measuring increase in nicked DNA level at 500 uM using supercoiled pBR322 plasmid DNA as substrate after 20 mins by ethidium bromine dye-based agarose gel electrophoresis analysis
Method in brief: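 Supercoiled pBR322 (100 ng) pre-reacted 10 min with topo I (3 units), then compound added for 20 min at 37 °C. Stopped with 0.5% sarcosyl and digested with proteinase K at 45 °C for 30 min, then heated 2 min at 70 °C. Run on 1.5% agarose/TAE containing 0.5 μg/mL EtBr; nicked DNA versus DMSO control, CPT as poison control.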

[10] = biological target: T1, DNA topoisomerase 1 (Homo sapiens); assay: Inhibition of free DNA topoisomerase-1 in human T47D cells at 50 uM assessed as suppression of camptothecin-induced decrease in free topoisomerase-1 levels pre-treated before camptothecin addition and measured after 2 hrs by band depletion assay; type: cell-based
DNA = assay: Binding affinity to […] (unknown origin) at 100 uM preincubated for 30 mins in presence of Hoechst 33342 followed by compound addition measured after 30 mins by fluorescence assay; type: nucleic-acid assay
Method in brief: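 ctDNA (30 µM final) pre-mixed with Hoechst 33342 (1 µg/mL final) in 10 mM Tris (pH 7.2), 30 min at r.t. with shaking. Compound then added (0–100 μM series; DMSO 1% in all wells, DMSO-only control) and incubated 30 min at r.t. Fluorescence read at 361 nm excitation, emission spectrum 400–600 nm.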

[11] = biological target: T1, DNA topoisomerase 1 (Homo sapiens); assay: Inhibition of DNA topoisomerase-1 in human T47D cells assessed as decrease in free topoisomerase-1 levels incubated for 2 hrs by band depletion assay; type: cell-based
Method in brief: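 T47D cells seeded at 2×10^5 in 60-mm plates. On day 2 they were treated 2 h at 37 °C, harvested by trypsin and held in PBS containing the same compound concentration. Lysis in 62.5 mM Tris-HCl pH 6.8, 1 mM EDTA, 2% SDS with sonication, then centrifuged. 50 µg protein run on 8% SDS-PAGE; Western blot for free topo I with ECL detection.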

[12] = biological target: T1, DNA topoisomerase 1 (Homo sapiens); assay: Poison activity at human topoisomerase 1 assessed as induction of relaxation of pHOT1 DNA substrate at 1000 uM incubated for 30 mins by ethidium bromide dye-based agarose gel electrophoresis analysis
Method in brief: (§5)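 pHOT1 (100 ng) relaxed first with topo I (3 units) in 10 mM Tris-HCl pH 7.5, 1 mM EDTA, 30 min at 37 °C. Compound then added for a further 30 min at 37 °C; amsacrine positive control at 100–1000 μM. Stopped with 1% SDS and run on 1% agarose at 15 V/cm for 12–15 h. EtBr-stained and imaged.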

[13] = biological target: T1, DNA topoisomerase 1 (Homo sapiens); assay: Poison activity at topoisomerase 1 in human T47D cells assessed as induction of induction of DNA damage by measuring tail DNA levels at 10 uM after 24 hrs by SYBR Green staining-based comet assay; type: cell-based
Method in brief: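 T47D cells seeded at 1×10^5 per well and treated 24 h, then trypsinized and suspended in ice-cold PBS. Embedded in low-melting agarose, lysed 30 min at 4 °C and alkaline-unwound (pH > 13) 30 min at r.t. Alkaline electrophoresis 20 min at 15 V, then SYBR Green stain and fluorescence microscopy. Read-out is % tail DNA versus untreated and CPT controls.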

Sus scrofa [14] = species: Sus scrofa; assay: Inhibition of porcine brain tubulin polymerization at 15 uM after 61 mins by spectroscopic analysis; method in brief: as §2
[15] = biological target: T1, DNA topoisomerase 1 (Homo sapiens); assay: Poison activity at topoisomerase 1 in human T47D cells assessed as induction of induction of DNA damage by measuring tail DNA levels at 5 uM after 24 hrs by SYBR Green staining-based comet assay; type: cell-based
Method in brief: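 T47D cells seeded 1 x 10⁵ per well, treated 24 h, trypsinised, resuspended in ice-cold PBS, embedded in low-melting agarose on slides. Lysed 30 min at 4 °C in the dark, alkaline unwinding (pH > 13) 30 min at r.t., alkaline electrophoresis 20 min at 15 V, SYBR Green staining, fluorescence microscopy; % tail DNA versus untreated control.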

[16] = biological target: T1, DNA topoisomerase 1 (Homo sapiens); assay: Poison activity at human topoisomerase 1 assessed as induction of relaxation of pHOT1 DNA substrate at 100 to 1000 uM incubated for 30 mins by ethidium bromide dye-based agarose gel electrophoresis analysis; method in brief: as §5

DNA topoisomerase 2-alpha (Homo sapiens), sequence (P11388 whole entry): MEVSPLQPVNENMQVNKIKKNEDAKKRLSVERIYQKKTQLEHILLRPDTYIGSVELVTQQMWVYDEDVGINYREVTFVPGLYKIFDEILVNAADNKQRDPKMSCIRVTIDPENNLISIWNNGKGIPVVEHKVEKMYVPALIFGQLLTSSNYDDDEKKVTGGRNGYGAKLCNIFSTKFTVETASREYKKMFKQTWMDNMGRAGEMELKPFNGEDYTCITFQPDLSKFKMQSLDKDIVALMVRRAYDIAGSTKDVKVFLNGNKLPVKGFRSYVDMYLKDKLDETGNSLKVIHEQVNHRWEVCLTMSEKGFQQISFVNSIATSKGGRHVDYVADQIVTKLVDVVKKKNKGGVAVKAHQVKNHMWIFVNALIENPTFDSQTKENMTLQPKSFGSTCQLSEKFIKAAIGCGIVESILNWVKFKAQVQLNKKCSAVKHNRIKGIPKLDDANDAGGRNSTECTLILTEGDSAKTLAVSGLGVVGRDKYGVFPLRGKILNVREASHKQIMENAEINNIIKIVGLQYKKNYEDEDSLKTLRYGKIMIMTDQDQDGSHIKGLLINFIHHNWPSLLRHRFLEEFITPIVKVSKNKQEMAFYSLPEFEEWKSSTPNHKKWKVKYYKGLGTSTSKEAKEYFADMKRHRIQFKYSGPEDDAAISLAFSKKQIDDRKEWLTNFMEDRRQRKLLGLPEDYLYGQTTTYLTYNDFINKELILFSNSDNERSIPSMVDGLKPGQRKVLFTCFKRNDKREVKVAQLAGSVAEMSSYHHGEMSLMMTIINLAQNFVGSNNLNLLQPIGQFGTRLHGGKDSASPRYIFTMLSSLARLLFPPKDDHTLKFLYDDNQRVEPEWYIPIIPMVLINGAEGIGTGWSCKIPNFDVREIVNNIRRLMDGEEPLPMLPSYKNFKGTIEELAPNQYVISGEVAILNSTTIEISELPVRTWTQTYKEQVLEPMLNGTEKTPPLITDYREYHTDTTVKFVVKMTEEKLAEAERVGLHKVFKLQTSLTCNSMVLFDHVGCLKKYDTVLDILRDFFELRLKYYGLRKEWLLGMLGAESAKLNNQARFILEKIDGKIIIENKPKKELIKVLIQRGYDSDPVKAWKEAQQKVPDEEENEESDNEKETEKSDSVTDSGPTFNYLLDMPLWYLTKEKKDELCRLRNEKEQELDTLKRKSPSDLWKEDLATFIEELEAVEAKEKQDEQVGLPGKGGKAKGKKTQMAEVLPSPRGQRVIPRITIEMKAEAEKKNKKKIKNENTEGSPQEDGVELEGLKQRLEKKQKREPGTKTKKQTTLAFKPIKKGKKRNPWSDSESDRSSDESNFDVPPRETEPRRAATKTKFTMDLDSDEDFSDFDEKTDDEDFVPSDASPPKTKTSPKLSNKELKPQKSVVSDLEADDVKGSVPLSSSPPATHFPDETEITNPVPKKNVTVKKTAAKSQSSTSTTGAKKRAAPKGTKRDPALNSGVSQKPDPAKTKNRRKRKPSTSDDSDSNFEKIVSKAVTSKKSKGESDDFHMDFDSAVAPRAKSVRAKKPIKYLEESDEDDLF

COc1cc(OC)cc(-c2cc3ccc(N(C)C)cc3c(-c3cccc(N)c3)n2)c1
inhibition [1]: 73.1%
Ratio [2]: 1.12
Ratio [3]: 2.5
Tubulin polymerization induction (Sus scrofa [4]): inactive
IC50 (T47D): 3.59 µM
IC50 (HCT-15): 2.53 µM
inhibition [5]: 2.5%
IC50 (MCF-10A): 42 µM
Ratio [6]: 0.04
inhibition [7]: 71.5%
inhibition (Sus scrofa [8]): inactive

COc1ccc(-c2cc3cc(C)ccc3c(-c3cccc(N)c3)n2)c(C)c1
Activity [9]: inactive
inhibition [10]: Active
inhibition [1]: 79.7%
Activity (DNA): inactive
inhibition [11]: inactive
Activity [12]: inactive
Ratio [2]: 1.22
Ratio [3]: 2.53
Tubulin polymerization induction (Sus scrofa [4]): inactive
Activity [13]: 9.43%
IC50 (T47D): 0.74 µM
IC50 (HCT-15): 2.77 µM
inhibition (Sus scrofa [14]): Active
inhibition [5]: 4.1%
IC50 (MCF-10A): 5.74 µM
Ratio [6]: 0.06
inhibition [7]: 72.4%
Activity [15]: 5.82%

CC[C@@]1(O)C(=O)OCc2c1cc1n(c2=O)Cc2cc3ccccc3nc2-1
Activity [15]: 25%

COc1cc(NS(C)(=O)=O)ccc1Nc1c2ccccc2nc2ccccc12
Activity [16]: Active
